# Assay outcomes deposited in PubChem BioAssay by several laboratories.
# ASAP1 inh – inhibitors of human ASAP1 ArfGAP activity, primary screen, biochemical, fluorescence polarization | Arf-GAP with SH3 domain, ANK repeat and PH domain-containing protein 1 (Homo sapiens), … | ASAP1-stimulated ARF1 GTP hydrolysis, GDP FP detection | inhibition, % at 16.5 µM | 0.19% of 360,000 active; in the data active = inhibition above about 25%;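 note: 0% = vehicle with enzyme and substrate and 100% = no enzyme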
# A3G deaminase – APOBEC3G DNA deaminase inhibitors, primary screen, biochemical, fluorescence, single-stranded DNA substrate, uHTS. inhibition, % at 20 µM. 0.28% of 330,000 active. recombinant A3G, ssDNA deamination FAM/TAMRA fluorescence. DNA dC->dU-editing enzyme APOBEC-3G (Homo sapiens), Q9HC16;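 active = inhibition of at least 40% at 20 µM, with no more than 30% in the related APOBEC3A deaminase screen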;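 note: plate controls were DMSO wells with A3G for no effect and wells lacking A3G enzyme for full effect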
# Target sequence (Q9HC16 whole entry, looked up): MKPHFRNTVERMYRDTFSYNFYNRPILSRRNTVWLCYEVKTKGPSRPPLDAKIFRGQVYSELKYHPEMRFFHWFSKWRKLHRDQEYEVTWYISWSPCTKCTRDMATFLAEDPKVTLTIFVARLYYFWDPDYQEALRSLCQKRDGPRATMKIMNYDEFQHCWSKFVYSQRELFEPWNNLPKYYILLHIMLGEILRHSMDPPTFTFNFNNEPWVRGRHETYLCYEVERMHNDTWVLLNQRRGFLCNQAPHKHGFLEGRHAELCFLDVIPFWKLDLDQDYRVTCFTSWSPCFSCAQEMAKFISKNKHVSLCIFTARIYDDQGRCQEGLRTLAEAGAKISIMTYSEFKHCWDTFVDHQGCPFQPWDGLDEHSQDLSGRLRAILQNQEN
# ARFGAP1 inh – inhibitors of rat ARFGAP1 GAP activity, primary screen, biochemical, fluorescence polarization, GDP tracer; ADP-ribosylation factor GTPase-activating protein 1 (Rattus norvegicus), Q62848; Arfgap1-stimulated ARF1 GTP hydrolysis, GDP FP detection; inhibition, % at 16.5 µM; 0.26% of 360,000 active; AID 651572, 2012;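 active = inhibition above a per-plate limit, mean inhibition of low control wells plus 3 SD, cut at about 25% in these data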;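 note: 0% = DMSO wells with enzyme and 100% = wells lacking Arfgap1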
# Target sequence (Q62848 1-136 limits assumed): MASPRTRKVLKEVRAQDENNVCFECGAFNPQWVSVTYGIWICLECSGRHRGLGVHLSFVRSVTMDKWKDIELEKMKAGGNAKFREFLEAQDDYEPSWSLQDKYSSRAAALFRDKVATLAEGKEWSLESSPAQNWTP
#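 Assay system: Rat Arfgap1 GAP domain (His6, aa 1-136), purified enzyme | Buffer or medium: HEPES 25 mM pH 7.5, NaCl 150 mM, MgCl2, DTT | Schedule: GTP hydrolysis reaction 2 h at 25 °C | Signal: FP of antibody-bound GDP Alexa 633 tracer, ex 620/em 688 nm | Measure: Percent inhibition of Arfgap1-stimulated GTP hydrolysis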
# A3A deaminase – APOBEC3A ssDNA deaminase inhibitors, primary screen, selectivity assay for APOBEC3G inhibitor project, biochemical, FAM/TAMRA oligo cleavage fluorescence. recombinant A3A, FAM/TAMRA ssDNA deamination fluorescence. inhibition, % at 20 µM. AID 493011, 2011. 0.41% of 330,000 active. DNA dC->dU-editing enzyme APOBEC-3A (Homo sapiens), P31941;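 active = at least 40% inhibition at 20 µM here, with at most 30% in a related deaminase screen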;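 note: plate controls were A3A with DMSO for no effect and wells lacking A3A enzyme for full effect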
# SUMO Mot1 rescue – yeast Mot1-301 growth rescue at high temperature, primary screen, SUMOylation pathway inhibitor project, S. cerevisiae, ATP luminescence, 38.5C; 1% of 320,000 active; growth rescue, % at 18.8 µM; AID 2716, 2010; S. cerevisiae Mot1-301 growth rescue; percent above DMSO median, 100 means doubled;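 active = every valid replicate shows activation above 250% relative to neutral control wells; inactive = the rest, any valid replicate at or below 250%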;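 note: OY570 slx delta 5 strain wells were the positive control but not used for scaling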
# Statin myotox sup – suppressors of statin myotoxicity in C2C12 myotubes, primary screen, cell-based, single point, plate reader. AID 602340, 2012. 0.78% of 330,000 active. C2C12 myotubes + simvastatin, ATP luminescence, 48 h; scaled: DMSO 0, geranylgeraniol control 100. rescue of ATP level, % at 7.49 µM;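 active = mean ATP rescue above about 67%, or every replicate alone reaching that limit, limit read from the data, passing the limit was not always enough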;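 note: myotubes were challenged with 10 µM simvastatin during compound exposure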
# APOBEC3A confirm – APOBEC3A deaminase inhibitors, retest, confirmation, selectivity assay for APOBEC3G inhibitor project, biochemical, single concentration, fluorescence readout; inhibition, % at 20 µM; shares compounds with A3A deaminase; AID 493151, 2011; 63% of 1,400 active; recombinant A3A, ssDNA deaminase UDG fluorescence assay;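 active = inhibition reaching a set limit, 80% of the first screen's cutoff, at 20 µM in any replicate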;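 note: plate controls were DMSO wells with A3A for no effect and wells lacking A3A enzyme for full effect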
# UDG A3A counter – E. coli UDG inhibitors, confirmation, counter-screen for APOBEC3A inhibitor project, biochemical, single concentration, fluorescence, FAM/TAMRA oligo; inhibition, % at 20 µM; 1,000 tested, under 10 active; shares compounds with A3A deaminase; UDG counterscreen, FAM/TAMRA uracil oligo fluorescence; call rule not given here
# The depositor's hits bear a star; i = inactive; · = not tested or not shown. Sampled rows, rich in hits. Any-hit rate of the full collection: about 2.1%.
SMILES,ASAP1 inh,A3G deaminase,ARFGAP1 inh,A3A deaminase,SUMO Mot1 rescue,Statin myotox sup,APOBEC3A confirm,UDG A3A counter
COC(=O)[C@H]1[C@H](CO)[C@H]2Cn3c(ccc(/C=C/c4ccccc4)c3=O)[C@H]2N1CC1CCCCC1,·,·,·,·,·,4,·,·
Cc1ccc(S(=O)(=O)N2CCN(C(=O)COC(=O)CCOc3ccccc3C)CC2)c(C)c1,-10,15,-3,47*,·,4,62*,-1
Cc1[nH]c(=O)c(C#N)c(C)c1CCC(=O)Nc1cc(S(C)(=O)=O)ccc1Cl,6,18,9,73*,12,-2,42*,-3
O=C(c1cc2cc([N+](=O)[O-])ccc2oc1=O)n1cccn1,6,21,3,59*,13,3,39*,·
CCCN1C(=S)SC(C)(C)C1/[N+]([O-])=C/c1cccnc1 (centres undefined),4,1,4,2,9,-4,·,·
Cn1nnnc1SCC(=O)Nc1ccc(Br)cc1Cl,0,15,5,50*,20,6,49*,-1
CC12CC3(C)CC(C)(C1)CC(C(=O)NCC(=O)O)(C2)C3,-5,-10,4,50*,262,·,-9,-2
COc1ccc(C(CC(=O)N2CCCC2)c2c(OC)cc(OC)c3c(-c4ccccc4)cc(=O)oc23)cc1 (centres undefined),2,28,0,75*,-6,-10,76*,-3
Cc1cccc(NS(=O)(=O)c2cccc(C(=O)NCC3(N4CCCCC4)CCCCC3)c2)c1,-4,-9,-7,-3,i,-11,·,·
C[C@@H]1CN([C@@H](C)CO)C(=O)Cc2cc(NC(=O)c3ccncc3)ccc2O[C@@H]1CN(C)Cc1ccc(C(=O)O)cc1,·,·,·,·,·,-1,·,·
Cc1ccn(C)c(=N)c1,-5,10,-12,48*,-8,-2,56*,3
CC1(C)CC(N2CCN(c3ccccc3)CC2)=CC(=[N+]2CCCC2)C1,-3,18,1,44*,192,-177,66*,-5
CCNC(=O)C[C@H]1CC[C@H]2[C@@H](COc3ccc(NC(=O)Nc4c(C)noc4C)cc3C(=O)N2C)O1,·,·,·,·,·,-1,·,·
C[C@H]1CN([C@@H](C)CO)C(=O)c2cccc(NC(=O)Nc3ccc4c(c3)OCO4)c2O[C@H]1CN(C)C(=O)Nc1ccc2c(c1)OCO2,·,·,·,·,·,27,·,·
COc1ccc(CNC(=O)c2sc(=O)n(Cc3ccc(C)cc3)c2C)cc1OC,0,·,9,·,·,23,·,·
CC(=O)OCC[n+]1c(C)n(-c2ccccc2)c2ccc(Cl)cc21,5,11,9,42*,-13,6,84*,-3
COc1cccc(NC(=O)c2ccc[n+](C)c2)c1,5,26,1,77*,-9,8,75*,2
CCS(=O)(=O)Nc1ccc2c(c1)C(=O)N(C)C[C@@H](OC)[C@@H](C)CN(C)[C@@H](C)CO2,·,·,·,·,·,-1,·,·
COc1ccc(-c2cc(C3CC3)nc(N)c2C#N)cc1,1,-1,-18,6,-8,4,·,·
CCc1nnc(NC(=O)CSc2nccn2-c2cccc(C)c2)s1,11,-3,2,-3,4,-5,·,·
Cc1ccc(C)c(SCC(=O)OCC(=O)c2ccco2)c1,3,15,-11,54*,-7,7,51*,-2
CSc1cccc(NC(=O)CN(C2CCCCC2)S(C)(=O)=O)c1,-1,-7,1,65*,10,2,-6,-2
CC(=O)Nc1ccc(-c2ccccc2)s1,-9,17,0,45*,-11,9,45*,0
COC(=O)C1CN(C(=O)C(C)Oc2ccccc2F)c2ccccc2O1 (centres undefined),16,-4,0,4,-14,-1,·,·
C[C@H](CO)N1C[C@H](C)[C@@H](CN(C)Cc2ccc(C(F)(F)F)cc2)Oc2ccc(NC(=O)C3CC3)cc2CC1=O,·,·,·,·,·,59,·,·
SMILES,ASAP1 inh,A3G deaminase,ARFGAP1 inh,A3A deaminase,SUMO Mot1 rescue,Statin myotox sup,APOBEC3A confirm,UDG A3A counter
O=C(N/N=C\C=C\c1ccc2c(c1)OCO2)c1cccnc1,-13,-4,-5,45*,i,-3,1,3
COc1cccc(CN(CC(=O)NCc2ccc(F)cc2)C(=O)c2ccco2)c1,4,-2,4,45*,153,16,-6,-3
Oc1c(C=Nc2ccc(Cl)cn2)sc2ccccc12,3,1,-5,4,-12,·,·,·
CC(C)(C)OC(=O)N1CC(O)CC1C(=O)OCC(=O)c1ccc(-c2ccccc2)cc1 (centres undefined),-16,26,-10,83*,200,·,71*,-1
Cc1cccc(-n2c(Cc3ccccc3)n[nH]c2=S)c1,-2,31,18,4,26,-2,·,·
CC1(C)CC(N2CCCC2)=CC(=[N+]2CCCCCC2)C1,4,26,2,62*,0,·,68*,0
CC[n+]1c(C)n(-c2ccccc2)c2ccc(C(=O)OC)cc21,0,12,3,44*,5,·,40*,-3
O=C(Cc1cccs1)NNC(=S)NCc1ccco1,13,-7,3,78*,-1,·,-4,-3
O=C(NCc1ccco1)C(c1cccs1)N(C(=O)Cc1cccs1)c1ccccc1 (centres undefined),4,0,-24,-1,167,7,·,·
O=C(COc1ccccc1/C=C1/NC(=O)NC1=O)Nc1ccccc1,-4,10,-1,46*,-7,6,68*,-4
CCCNC(=O)CSc1ccc(S(=O)(=O)N(C)C2CCCCC2)cn1,8,·,-3,·,·,0,·,·
Cc1ccc(S(=O)(=O)N(C)c2ccc(C(=O)N3CCCCC3)cc2)cc1,13,-9,-4,-1,-2,-8,·,·
CN(C)C(=O)C[C@H]1CC[C@H](NC(=O)C2CCOCC2)[C@@H](CO)O1,·,·,·,·,·,-11,·,·
